27 compounds from ChEMBL document CHEMBL4270570 (Eur J Med Chem, 2018) can be followed below.

Data set [1] is described as follows: Effective permeability of the compound at 10 uM after 5 hrs by PAMPA. The class given is ADME. The procedure, abridged:
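Lipid-precoated PAMPA plates thawed 30 min at room temperature. Compounds diluted from 10 mM DMSO stock into DPBS to 10 µM final and placed in donor wells, with DPBS in acceptor wells. Incubated 5 h at 25 °C without agitation. Donor and acceptor concentrations measured by LC-MS/MS. Pe calculated from acceptor and equilibrium concentrations, filter area 0.3 cm² and well volumes.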

The target of data set [2] is Gag-Pol polyprotein (Human immunodeficiency virus type 1 group M subtype B (isolate HXB2)(HIV-1), UniProt P04585). Briefly: Inhibition of HIV1 reverse transcriptase polymerase activity using 18 nucleotide DNA primer and 100 nucleotide DNA template after 30 mins. Also noted: species or system Human immunodeficiency virus 1. The procedure, abridged:
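Full-length RT at 20 nM with 40 nM template/primer (18-nt DNA primer on 100-nt DNA template) and 10 µM dNTPs in 50 mM Tris pH 7.8, 50 mM NaCl. Started with 6 mM MgCl2, with 1% DMSO and increasing compound concentrations. Primer extension ran 30 min at 37 °C and was stopped with 100 mM EDTA.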

Data set [3] can be described thus: Cytotoxicity against human P4R5 MAGI cells. It counts as cell-based. Put shortly: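 P4R5 cells express CD4, CXCR4, CCR5 and an HIV LTR-driven β-galactosidase reporter. They were seeded at 4×10^3 cells per well in DMEM/10% FBS with puromycin (1 µg/mL).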
The target in data set [4] is Human immunodeficiency virus type 1 integrase (Human immunodeficiency virus 1, UniProt Q7ZJM1). Briefly: Inhibition of HIV integrase strand transfer activity using 5'-biotin/3'-Cy5-labeled DNA substrate preincubated for 5 mins followed by substrate addition measured after 30 mins by HTS assay.
Human immunodeficiency virus type 1 integrase, sequence (Q7ZJM1 whole entry): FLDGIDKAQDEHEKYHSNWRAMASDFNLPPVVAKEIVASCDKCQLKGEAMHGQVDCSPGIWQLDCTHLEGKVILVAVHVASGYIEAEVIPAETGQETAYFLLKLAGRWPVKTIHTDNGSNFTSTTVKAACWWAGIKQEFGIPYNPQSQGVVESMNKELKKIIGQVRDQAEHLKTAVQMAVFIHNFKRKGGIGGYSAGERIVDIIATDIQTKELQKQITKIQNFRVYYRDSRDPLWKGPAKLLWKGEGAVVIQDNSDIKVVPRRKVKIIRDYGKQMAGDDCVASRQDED
Data set [5] addresses Human immunodeficiency virus type 1 reverse transcriptase (Human immunodeficiency virus 1, UniProt Q72547). Kind of data set: Inhibition of HIV1 reverse transcriptase RNaseH activity using 3'-fluorescein/5'-Dabcyl labeled HTS-1 substrate.
The test system of data set [6] is Human immunodeficiency virus 1. Briefly: Antiviral activity against HIV1 infected in CD4/CXCR4/CCR5 expressing human P4R5 MAGI cells preincubated with cells for 24 hrs followed by viral infection measured after 48 hrs by beta-galactosidase reporter gene assay. It counts as functional, organism-based.

With `COc1ccc(-c2ccc(Sc3cc(=O)n(O)c(=O)[nH]3)cc2)cc1OC`, in data set [1], the Peff came to 0.9 ×10⁻⁶ cm/s. Moreover, the IC50 in data set [2] stood at 10 µM; in data set [4] it was 0.33 µM; in data set [5], 0.004 µM. Besides, the half-maximal cytotoxic concentration (CC50) in data set [3] was above 100 µM. For the same compound, the EC50 in data set [6] is above 20 µM.

Take `COc1cccc(-c2ccc(Sc3cc(=O)n(O)c(=O)[nH]3)cc2)c1`: the results for the IC50 in data set [2], in data set [4] and in data set [5] were 10 µM, above 1 µM and 0.005 µM, respectively. Also, the CC50 in data set [3] is above 100 µM. The same compound showed an EC50 in data set [6] of 7.7 µM.

Take `O=c1cc(Sc2cccc(-c3ccc(Cl)cc3)c2)[nH]c(=O)n1O`: the IC50 in data set [2] was 7.8 µM; in data set [4] it was above 1 µM; in data set [5], 0.005 µM. The compound also had a CC50 in data set [3] above 100 µM. In data set [6], this compound displayed an EC50 of 10 µM.

As for `COc1ccc(-c2ccc(Sc3cc(=O)n(O)c(=O)[nH]3)cc2)cc1F`, the IC50 is 6.8 µM in data set [2], above 0.14 µM in data set [4] and 0.004 µM in data set [5]. In data set [3], the CC50 was above 100 µM. In data set [6], this compound showed an EC50 of 8 µM.

Take `O=c1cc(Sc2ccc(-c3ccc(F)cc3)cc2)[nH]c(=O)n1O`: the IC50 in data set [2] is above 10 µM; in data set [4] it was above 1 µM; in data set [5], 0.006 µM. Also, the CC50 in data set [3] was above 100 µM. Also, the EC50 in data set [6] came out at 12 µM.

In turn, `O=c1cc(Sc2ccc([N+](=O)[O-])cc2)[nH]c(=O)n1O` gave a Peff in data set [1] of 0.032 ×10⁻⁶ cm/s. Besides, the IC50 is above 10 µM in data set [2], 3.4 µM in data set [4] and 0.012 µM in data set [5]. For the same compound, the CC50 in data set [3] is above 100 µM. The compound further returned an EC50 in data set [6] above 20 µM.

For `O=c1cc(Sc2cccc(-c3cccc(C(F)(F)F)c3)c2)[nH]c(=O)n1O`, the figures for the IC50 in data set [2], in data set [4] and in data set [5] were 7.7 µM, above 1 µM and 0.007 µM, respectively. The CC50 in data set [3] is above 100 µM. Besides, the EC50 in data set [6] came out at 8.3 µM.

With `O=c1cc(Sc2ccccc2-c2ccc(F)cc2)[nH]c(=O)n1O`, the IC50 in data set [2] is above 10 µM; in data set [4], above 100 µM; in data set [5], 0.012 µM. The compound further returned a CC50 in data set [3] above 100 µM. Besides, a half-maximal effect in data set [6] (EC50) was put at 11 µM.

Consider `O=c1cc(Sc2ccc(-c3ccc(Cl)cc3)cc2)[nH]c(=O)n1O`, for which the IC50 in data set [2] is above 10 µM; in data set [4] it was above 1 µM; in data set [5], 0.007 µM. This compound yielded a CC50 in data set [3] above 100 µM. In data set [6], this compound gave an EC50 of 16 µM.

Consider `Cc1ccc(-c2ccc(Sc3cc(=O)n(O)c(=O)[nH]3)cc2)cc1`, for which the IC50 is 7 µM in data set [2], above 1 µM in data set [4] and 0.006 µM in data set [5]. Moreover, the CC50 in data set [3] was above 100 µM. In addition, in data set [6], the concentration giving a half-maximal response (EC50) was found to be 7.5 µM.

Consider `COc1cccc(Sc2cc(=O)n(O)c(=O)[nH]2)c1`, for which the IC50 in data set [2] was above 10 µM; in data set [4], 2.7 µM; in data set [5], 0.013 µM. This compound also gave a CC50 in data set [3] above 100 µM. The EC50 in data set [6] is 16 µM.

For the compound `O=c1cc(Sc2cccc(-c3cccc(F)c3)c2)[nH]c(=O)n1O`, the IC50 in data set [2] is 9.6 µM; in data set [4], 0.24 µM; in data set [5], 0.006 µM. Further, in data set [3], the CC50 is above 100 µM. Also, the EC50 in data set [6] was 6.5 µM.

As to `COc1ccc(-c2ccc(Sc3cc(=O)n(O)c(=O)[nH]3)cc2)cc1`, the figures for the IC50 in data set [2], in data set [4] and in data set [5] were 10 µM, above 100 µM and 0.006 µM, respectively. For the same compound, the CC50 in data set [3] was above 100 µM. In data set [6], the EC50 is 10 µM.

`O=c1cc(Sc2ccc(-c3cccc(C(F)(F)F)c3)cc2)[nH]c(=O)n1O`: the IC50 is above 10 µM in data set [2], above 100 µM in data set [4] and 0.008 µM in data set [5]. In addition, the CC50 in data set [3] is above 100 µM. Moreover, the EC50 in data set [6] is above 20 µM.

As for `Cc1cc(-c2ccc(Sc3cc(=O)n(O)c(=O)[nH]3)cc2)ccc1F`, the results for the IC50 in data set [2], in data set [4] and in data set [5] were above 10 µM, above 10 µM and 0.005 µM, respectively. The same compound showed a CC50 in data set [3] above 100 µM. Further, the EC50 in data set [6] turned out to be 18 µM.

Turning to `COc1ccccc1Sc1cc(=O)n(O)c(=O)[nH]1`, the half-maximal inhibitory concentration (IC50) was above 10 µM in data set [2], 8.4 µM in data set [4] and 0.017 µM in data set [5]. The compound also registered a CC50 in data set [3] above 100 µM. Further, the midpoint of the response in data set [6], the EC50, lay at 9 µM.

`O=c1cc(Sc2cccc(-c3ccc(F)c(Cl)c3)c2)[nH]c(=O)n1O`: the results for the IC50 in data set [2], in data set [4] and in data set [5] were 5.6 µM, above 1 µM and 0.005 µM, respectively. Also, the CC50 in data set [3] is above 100 µM. In data set [6], this compound gave an EC50 of 11 µM.

Turning to `O=c1cc(Sc2ccc(Cl)cc2)[nH]c(=O)n1O`, in data set [1], the Peff came out at 0.35 ×10⁻⁶ cm/s. The IC50 in data set [2] is above 10 µM; in data set [4], 0.64 µM; in data set [5] it was 0.012 µM. In data set [3], this compound registered a CC50 above 100 µM. Further, the EC50 in data set [6] is above 20 µM.

Regarding `O=c1cc(Sc2ccc(-c3cccc(F)c3)cc2)[nH]c(=O)n1O`, the IC50 in data set [2] is 10 µM; in data set [4], above 1 µM; in data set [5], 0.005 µM. This compound displayed a CC50 in data set [3] above 100 µM. The response in data set [6] was half-maximal at 7.2 µM (EC50).

Take `O=c1cc(Sc2cccc(-c3ccc(C(F)(F)F)cc3)c2)[nH]c(=O)n1O`: the IC50 was 10 µM in data set [2], above 0.14 µM in data set [4] and 0.007 µM in data set [5]. The CC50 in data set [3] is above 100 µM. The compound also had an EC50 in data set [6] of 11 µM.

In turn, `Cc1ccc(Sc2cc(=O)n(O)c(=O)[nH]2)cc1` gave a Peff in data set [1] of 0.92 ×10⁻⁶ cm/s. Further, the IC50 was above 10 µM in data set [2], 2.8 µM in data set [4] and 0.033 µM in data set [5]. In data set [3], this compound displayed a CC50 above 100 µM. This compound also returned an EC50 in data set [6] above 20 µM.

In the case of `O=c1cc(Sc2ccccc2-c2ccc(C(F)(F)F)cc2)[nH]c(=O)n1O`, the half-maximal inhibitory concentration (IC50) in data set [2] was above 10 µM; in data set [4], above 100 µM; in data set [5], 0.013 µM. The compound further came in with a CC50 in data set [3] above 100 µM. The compound further registered an EC50 in data set [6] of 7 µM.

`O=c1cc(Sc2ccc(-c3ccc(O)cc3)cc2)[nH]c(=O)n1O` had a Peff in data set [1] of 0.039 ×10⁻⁶ cm/s. The results for the IC50 in data set [2], in data set [4] and in data set [5] were above 10 µM, 0.17 µM and 0.004 µM, respectively. Also, the CC50 in data set [3] is above 100 µM. This compound gave an EC50 in data set [6] above 20 µM.

Consider `O=c1cc(Sc2cccc(-c3ccc(F)cc3)c2)[nH]c(=O)n1O`, for which the IC50 is 9.9 µM in data set [2], above 0.14 µM in data set [4] and 0.005 µM in data set [5]. Also, the CC50 in data set [3] is above 100 µM. In data set [6], this compound showed a 50% effective concentration (EC50) of 5 µM.

In the case of `COc1cc(OC)cc(-c2ccc(Sc3cc(=O)n(O)c(=O)[nH]3)cc2)c1`, the IC50 in data set [2] was above 10 µM; in data set [4], above 100 µM; in data set [5] it was 0.006 µM. The CC50 in data set [3] is above 100 µM. Moreover, it took 17 µM to reach a half-maximal effect in data set [6] (EC50).

For the compound `O=c1cc(Sc2ccc(-c3ccc(C(F)(F)F)cc3)cc2)[nH]c(=O)n1O`, the IC50 in data set [2] was 8.4 µM; in data set [4], above 1 µM; in data set [5], 0.039 µM. Moreover, the CC50 in data set [3] is above 100 µM. The compound also yielded an EC50 in data set [6] of 12 µM.

With `O=c1cc(Sc2cccc3ccccc23)[nH]c(=O)n1O`, the results for the IC50 in data set [2], in data set [4] and in data set [5] were 10 µM, 0.79 µM and 0.007 µM, respectively. In data set [3], the CC50 is above 100 µM. This compound also came in with an EC50 in data set [6] of 6.3 µM.
